Assay results published in ChEMBL document CHEMBL1127087, “Synthesis and structure-activity relationships of 3,5-disubstituted 4,5-dihydro-6H-imidazo[1,5-a][1,4]benzodiazepin-6-ones at diazepam-sensitive and diazepam-insensitive benzodiazepine receptors” (J Med Chem, 1993).

Tests used:
[1] = target: GABA-A receptor; anion channel; experiment: Displacement of [3H]flunitrazepam from diazepam-sensitive GABA-A benzodiazepine receptor of rat cortical membrane
Summary of the method: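 Washed rat cerebral cortex membranes (adult male Sprague-Dawley) in Tris-citrate pH 7.4 with NaCl. [3H]flunitrazepam at about 1 nM final, 2 h at 4 °C, then filtration. Six to eight inhibitor concentrations were used; IC50 came from a sigmoid fit. Three determinations, mean ± SEM.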

[2] = Ratio between diazepam-insensitive (DI) site / diazepam-sensitive (DS) site
Summary of the method: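 Rat cerebellar membranes washed five times in 50 mM Tris-citrate pH 7.8 with NaCl. [3H]Ro 15-4513 at about 2 nM final, 60 min at 0–4 °C, then filtration. DS+DI binding was defined by Ro 15-1788 (10 μM) displacement and DI binding as the diazepam (10 μM)-insensitive part. 0.1 nM–1 μM inhibitor; Cheng-Prusoff Ki; duplicate assays, three experiments. Ratio is Ki DI/DS.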

[3] = target: GABA-A receptor; anion channel; experiment: […] from diazepam-insensitive GABA-A benzodiazepine receptor of rat cerebellar membrane
[4] = target: GABA-A receptor; anion channel; experiment: […] from diazepam-sensitive GABA-A benzodiazepine receptor of rat cerebellar membrane

Structure (SMILES)	IC50 [1]	Ratio [2]	further results
CCOC(=O)Nc1ncn2c1CN(C)C(=O)c1ccccc1-2	> 1000 nM	–	–
CN1Cc2c(N=C=S)ncn2-c2ccccc2C1=O	739 nM	–	–
CN1Cc2c(NC=O)ncn2-c2ccccc2C1=O	> 1000 nM	–	–
CCOC(=O)c1ncn2c1CN(Cc1ccccc1)C(=O)c1ccccc1-2	9.3 nM	75	–
Cc1noc(-c2ncn3c2CN(Cc2ccccc2)C(=O)c2ccccc2-3)n1	34.3 nM	–	IC50 [3]: > 10000 nM
Cc1noc(-c2ncn3c2CN(Cc2ccccc2)C(=O)c2c(Cl)cccc2-3)n1	15.3 nM	101	–
CCOC(=O)c1ncn2c1CN(Cc1ccccc1)C(=O)c1c(Cl)cccc1-2	2.4 nM	51	–
CCOC(=O)c1ncn2c1CN(c1ccccc1)C(=O)c1ccccc1-2	> 1000 nM	–	–
C=CCN1Cc2c(C(=O)OCC)ncn2-c2ccccc2C1=O	157 nM	–	–
Cc1noc(-c2ncn3c2CN(Cc2ccccc2)C(=O)c2cc(Cl)ccc2-3)n1	338 nM	1.3	–
CCOC(=O)c1ncn2c1CN(Cc1ccccc1)C(=O)c1cc(Cl)ccc1-2	37.8 nM	0.8	Ki [3]: 1.4 nM
CC(=O)Nc1ncn2c1CN(C)C(=O)c1ccccc1-2	> 1000 nM	–	–
Cc1nnc(-c2ncn3c2CN(Cc2ccccc2)C(=O)c2ccccc2-3)o1	> 1000 nM	–	IC50 [3]: > 10000 nM
CCOC(=O)c1ncn2c1CN(c1ccc(OC)cc1)C(=O)c1ccccc1-2	> 1000 nM	–	–
CCOC(=O)c1ncn2c1CN(CCc1ccccc1)C(=O)c1ccccc1-2	340 nM	–	–
CCCN1Cc2c(C(=O)OCC)ncn2-c2ccccc2C1=O	238 nM	–	–
CCOC(=O)c1ncn2c1CN(C)C(=O)c1ccccc1-2	–	165	–
CCOC(=O)c1ncn2c1CNC(=O)c1ccccc1-2	164 nM	–	–
CCOC(=O)c1ncn2c1CN(C)C(=O)c1c(Cl)cccc1-2	–	100	–
CCOC(=O)c1ncn2c1CN(Cc1ccc(OC)cc1OC)C(=O)c1ccccc1-2	23.2 nM	24	Ki [4]: 5.4 nM; Ki [3]: 127 nM
COC(=O)Nc1ncn2c1CN(C)C(=O)c1ccccc1-2	> 1000 nM	–	–
Cc1ccc(S(=O)(=O)c2ncn3c2CN(C)C(=O)c2ccccc2-3)cc1	> 1000 nM	–	–
CN1Cc2c(C3=NCCO3)ncn2-c2ccccc2C1=O	687 nM	–	–
